Experimental data from ChEMBL document CHEMBL1143828, “A new Aspergillus fumigatus resistance mechanism conferring in vitro cross-resistance to azole antifungals involves a combination of cyp51A alterations” (2007).
In brackets after ≈: the same amount, converted by molar mass.

Experiments:
Assay type in all cases: functional
[1] = system: Aspergillus fumigatus; experiment: Antifungal activity against azole-resistant Aspergillus fumigatus V13/02-CM3271 isolate from patient with X-linked chronic granulomatous disease by broth microdilution susceptibility test
Procedure, shortened: (§1)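 Broth microdilution per CLSI M38-A with modifications; agents tested: itraconazole, voriconazole, ravuconazole, posaconazole, amphotericin B. Clinical isolates stored as conidia in sterile distilled water, grown at 37°C on potato dextrose agar. Each strain tested at least three times on different days. Quality controls: A. flavus ATCC 204304 and A. fumigatus ATCC 204305.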

[2] = system: Aspergillus fumigatus; experiment: Antifungal activity against azole-resistant Aspergillus fumigatus V27/28-CM3273 isolate from patient by broth microdilution susceptibility test; procedure, shortened: as §1
[3] = system: Aspergillus fumigatus; experiment: Antifungal activity against azole-resistant Aspergillus fumigatus V34/76-CM3277 isolate from patient with hyper-immunoglobulin E syndrome by broth microdilution susceptibility test; procedure, shortened: as §1
[4] = system: Aspergillus fumigatus; experiment: Antifungal activity against azole-resistant Aspergillus fumigatus V28/78-CM3275 isolate from patient with acute myeloid leukemia by broth microdilution susceptibility test; procedure, shortened: as §1
[5] = system: Aspergillus fumigatus; experiment: Antifungal activity against azole-resistant Aspergillus fumigatus V34/77-CM3278 isolate from patient with hyper-immunoglobulin E syndrome by broth microdilution susceptibility test; procedure, shortened: as §1
[6] = system: Aspergillus fumigatus; experiment: Antifungal activity against azole-resistant Aspergillus fumigatus V41/26-CM3820 isolate from patient with pulmonary fibrosis by broth microdilution susceptibility test; procedure, shortened: as §1
[7] = system: Aspergillus fumigatus; experiment: Antifungal activity against azole-resistant Aspergillus fumigatus V48/27-CM3936 isolate from patient with acute myeloid leukemia by broth microdilution susceptibility test; procedure, shortened: as §1
[8] = system: Aspergillus fumigatus; experiment: Antifungal activity against azole-resistant Aspergillus fumigatus V45/07-CM3819 isolate from patient with chronic granulomatous disease by broth microdilution susceptibility test; procedure, shortened: as §1
[9] = system: Aspergillus fumigatus; experiment: Antifungal activity against azole-resistant Aspergillus fumigatus V49/09-CM4023 isolate from patient with chronic obstructive pulmonary disease by broth microdilution susceptibility test; procedure, shortened: as §1
[10] = system: Aspergillus fumigatus; experiment: Antifungal activity against azole-resistant Aspergillus fumigatus V13/03-CM3272 isolate from patient with X-linked chronic granulomatous disease by broth microdilution susceptibility test; procedure, shortened: as §1
[11] = system: Aspergillus fumigatus; experiment: Antifungal activity against azole-resistant Aspergillus fumigatus V34/75-CM3276 isolate from patient with hyper-immunoglobulin E syndrome by broth microdilution susceptibility test; procedure, shortened: as §1
[12] = system: Aspergillus fumigatus; experiment: Antifungal activity against azole-resistant Aspergillus fumigatus M03/669-CM2627 isolate from patient by broth microdilution susceptibility test; procedure, shortened: as §1
[13] = system: Aspergillus fumigatus; experiment: Antifungal activity against azole-resistant Aspergillus fumigatus V49/77-CM4050 isolate from patient with acute myeloid leukemia by broth microdilution susceptibility test; procedure, shortened: as §1
[14] = system: Aspergillus fumigatus; experiment: Antifungal activity against azole-resistant Aspergillus fumigatus V34/78-CM3279 isolate from patient with hyper-immunoglobulin E syndrome by broth microdilution susceptibility test; procedure, shortened: as §1

SMILES	MIC [1] [mg/L]	MIC [2] [mg/L]	MIC [3] [mg/L]	MIC [4] [mg/L]	MIC [5] [mg/L]	MIC [6] [mg/L]	MIC [7] [mg/L]	MIC [8] [mg/L]	MIC [9] [mg/L]	MIC [10] [mg/L]	MIC [11] [mg/L]	MIC [12] [mg/L]	MIC [13] [mg/L]	MIC [14] [mg/L]
CCC(C)n1ncn(-c2ccc(N3CCN(c4ccc(OCC5COC(Cn6cncn6)(c6ccc(Cl)cc6Cl)O5)cc4)CC3)cc2)c1=O (stereo not given) [ITRACONAZOLE]	> 8	> 8	> 8	> 8	> 8	> 8	> 8	> 8	> 8	> 8	> 8	> 8	> 8	> 8
C[C@@H](c1nc(-c2ccc(C#N)cc2)cs1)[C@](O)(Cn1cncn1)c1ccc(F)cc1F [RAVUCONAZOLE]	> 8	4 (≈ 9.14 µM)	4 (≈ 9.14 µM)	8 (≈ 18.3 µM)	4 (≈ 9.14 µM)	4 (≈ 9.14 µM)	8 (≈ 18.3 µM)	8 (≈ 18.3 µM)	8 (≈ 18.3 µM)	> 8	4 (≈ 9.14 µM)	4 (≈ 9.14 µM)	4 (≈ 9.14 µM)	4 (≈ 9.14 µM)
C[C@@H](c1ncncc1F)[C@](O)(Cn1cncn1)c1ccc(F)cc1F [VORICONAZOLE]	2 (≈ 5.73 µM)	4 (≈ 11.5 µM)	2 (≈ 5.73 µM)	4 (≈ 11.5 µM)	2 (≈ 5.73 µM)	4 (≈ 11.5 µM)	4 (≈ 11.5 µM)	> 8	4 (≈ 11.5 µM)	2 (≈ 5.73 µM)	4 (≈ 11.5 µM)	4 (≈ 11.5 µM)	4 (≈ 11.5 µM)	2 (≈ 5.73 µM)
CC[C@@H]([C@H](C)O)n1ncn(-c2ccc(N3CCN(c4ccc(OC[C@@H]5CO[C@@](Cn6cncn6)(c6ccc(F)cc6F)C5)cc4)CC3)cc2)c1=O [POSACONAZOLE]	1 (≈ 1.43 µM)	1 (≈ 1.43 µM)	0.5 (≈ 0.713 µM)	0.5 (≈ 0.713 µM)	0.5 (≈ 0.713 µM)	0.5 (≈ 0.713 µM)	4 (≈ 5.71 µM)	1 (≈ 1.43 µM)	4 (≈ 5.71 µM)	1 (≈ 1.43 µM)	0.5 (≈ 0.713 µM)	0.5 (≈ 0.713 µM)	1 (≈ 1.43 µM)	0.5 (≈ 0.713 µM)
C[C@@H]1[C@H](O)[C@@H](C)/C=C/C=C/C=C/C=C/C=C/C=C/C=C/[C@H](O[C@@H]2O[C@H](C)[C@@H](O)[C@H](N)[C@@H]2O)C[C@@H]2O[C@](O)(C[C@@H](O)C[C@@H](O)[C@H](O)CC[C@@H](O)C[C@@H](O)CC(=O)O[C@H]1C)C[C@H](O)[C@H]2C(=O)O [AMPHOTERICIN B]	0.25 (≈ 0.271 µM)	0.25 (≈ 0.271 µM)	0.25 (≈ 0.271 µM)	0.25 (≈ 0.271 µM)	0.25 (≈ 0.271 µM)	0.25 (≈ 0.271 µM)	0.25 (≈ 0.271 µM)	0.25 (≈ 0.271 µM)	0.25 (≈ 0.271 µM)	0.25 (≈ 0.271 µM)	0.25 (≈ 0.271 µM)	0.25 (≈ 0.271 µM)	0.25 (≈ 0.271 µM)	0.25 (≈ 0.271 µM)
